Results taken from ChEMBL document CHEMBL2062473, “Laurene-type sesquiterpenes from the Red Sea red alga Laurencia obtusa as potential antitumor-antimicrobial agents” (2012).
Values after ≈ are worked out from the molar mass of the structure shown. Active and inactive are the calls of the source. The rule behind the calls is not given here.

Legend:
Pseudomonas aeruginosa = experiment: Antibacterial activity against Pseudomonas aeruginosa ATCC […] by two fold serial dilution technique; format: functional, organism-based
Procedure, shortened: (§1)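 Compounds first screened by disk diffusion. Those giving inhibition zones above 15 mm were then tested for bacteriostatic MIC by two-fold serial dilution.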

Bacillus subtilis = experiment: Antibacterial activity against Bacillus subtilis ATCC 6633 by two fold serial dilution technique; format: functional; procedure, shortened: as §1
[1] = Cytotoxicity against mouse EAC at 25 to 100 uM after 2 hrs by trypan blue staining based hemocytometer analysis; format: functional, Ehrlich
Procedure, shortened: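 Ehrlich ascites cells were aspirated aseptically from a donor animal's peritoneal fluid and kept in RPMI 1640 with 10% FBS. Cells were exposed to compounds at three levels (100, 50, 25) prepared in DMSO/RPMI-1640 for 2 h at 37 C in humidified 5% CO2. Viability was scored by trypan blue exclusion on a hemocytometer; untreated control viability exceeded 95%.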

Candida albicans = experiment: Antifungal activity against Candida albicans after 48 hrs by microtiter broth dilution method; format: functional
Procedure, shortened: (§2)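 Fungi were grown 24 h at 37 C under 5% CO2 in YPD (1% yeast, 2% peptone, 2% dextrose), then diluted 1:100 in saline and 1:100 in YPD to about 1000 CFU per inoculum. Inocula were added to two-fold serial dilutions in 96-well broth, with drug-free growth and sterility controls. Plates were incubated 48 h at 37 C under 5% CO2. MIC was the lowest concentration without visible turbidity.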

Staphylococcus aureus = experiment: Antibacterial activity against Staphylococcus aureus ATCC 29213 by two fold serial dilution technique; format: functional; procedure, shortened: as §1
Aspergillus fumigatus = experiment: Antifungal activity against wild type Aspergillus fumigatus Af293 after 48 hrs by microtiter broth dilution method; format: functional; conditions: Af293, 48 h; procedure, shortened: as §2

Compound	MIC (Pseudomonas aeruginosa)	MIC (Bacillus subtilis) [µg/mL]	Activity [1] [%]	MIC (Candida albicans) [µg/mL]	MIC (Staphylococcus aureus) [µg/mL]	MIC (Aspergillus fumigatus) [µg/mL]
CC1=C(C)[C@@](C)(c2ccc(C=O)cc2)CC1 [ISOLAURELDEHYDE]	inactive	35 (≈ 163 µM)	83.1	70 (≈ 327 µM)	27 (≈ 126 µM)	100 (≈ 467 µM)
CC1=C(C)[C@@](C)(c2ccc(CO)cc2)CC1	inactive	46 (≈ 213 µM)		2000 (≈ 9250 µM)	52 (≈ 240 µM)	2000 (≈ 9250 µM)
CC(=O)N1CCN(c2ccc(OCC3COC(Cn4ccnc4)(c4ccc(Cl)cc4Cl)O3)cc2)CC1 (centres undefined) [KETOCONAZOLE]				40 (≈ 75.3 µM)		40 (≈ 75.3 µM)
CC1=C(C)[C@@](C)(C2=CCC(CO)=CC2)CC1	inactive	39 (≈ 179 µM)	79.9	120 (≈ 550 µM)	31 (≈ 142 µM)	200 (≈ 916 µM)
